Consider 9 compounds from ChEMBL document CHEMBL1772959, “Comosusols A-D and comosone A: cytotoxic compounds from the brown alga Sporochnus comosus” (J Nat Prod, 2011).

One data set has as its system SF-268. Put plainly: Growth inhibition of human SF268 cells after 48 hrs by sulforhodamine B assay. Format: functional. The following applies: SF-268, 48 h. In outline:
(§1)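 Grown in RPMI 1640 with L-glutamine plus 5% fetal bovine serum at 37 C, 5% CO2. Seeded at 5000 cells/well and allowed to attach 24 h. Pure compounds were added from DMSO as serial dilutions in medium over 66.7-0.01 μg/mL final. Cells were TCA-fixed and SRB-stained at 0 and 48 h, with absorbance read at 490 nm. GI50 was taken against vehicle-only and time-0 readings.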
A general note: Sulforhodamine B stains cellular protein and so reports cell mass.

Data set [1] is described as follows: Growth inhibition of chinese hamster CHOK1 cells after 48 hrs by sulforhodamine B assay. As to conditions: CHO-K1 cells. Format: cell-based, Cricetulus griseus. In outline: (§2)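 Cultured in MEM with Earle's salts, L-glutamine, nonessential amino acids and sodium pyruvate at 37 C, 5% CO2. Plated at 5000 cells/well with 24 h attachment. Pure compounds were given as serial dilutions from DMSO in medium over 66.7-0.01 μg/mL final. SRB protein staining after TCA fixation at 0 and 48 h, read at 490 nm. GI50 came from comparison with vehicle-only and time-0 values.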

For another data set, the system named is HT-29. Put plainly: Growth inhibition of human HT-29 cells after 48 hrs by sulforhodamine B assay. As to conditions: HT-29, 48 h. Format: functional. In outline:
as §2

The next data set deals with MCF7. Kind of data set: Growth inhibition of human MCF7 cells after 48 hrs by sulforhodamine B assay. Format: functional. As to conditions: MCF7, 48 h. In outline: as §1
In the next data set the test system is NCI-H460. Kind of data set: Growth inhibition of human H460 cells after 48 hrs by sulforhodamine B assay. As to conditions: NCI-H460, 48 h. Format: functional. The procedure, abridged: as §1

Consider `CC(=O)O[C@H]1CC(C)(C)C(=C=C/C(C)=C/C=C/C(C)=C/C=C/C=C(C)/C=C/C=C(\C)C(=O)C[C@@]23O[C@]2(C)C[C@@H](O)CC3(C)C)[C@](C)(O)C1`, for which the GI50 (usually the concentration giving 50% growth inhibition) in the data set on SF-268 was determined as 12 µM; in the data set on HT-29 it was 17 µM; in the data set on MCF7 it was 8 µM; with NCI-H460, 14 µM. Halving of growth in data set [1] (GI50 at 48 h) required 12 µM.

Consider `C=CC(C)(C)c1ccc(O)c(CC=C(C)C)c1`, for which the concentration for 50% growth inhibition (GI50) is 39 µM in the data set on SF-268, 57 µM in the data set on HT-29, 27 µM with MCF7 and 37 µM in the data set with NCI-H460. This compound also showed a 50% growth inhibitory concentration (GI50) at 48 h in data set [1] of 29 µM.

As to `C=CC(C)(C)C1=CC(=O)C(CC=C(C)C)=CC1=O`, the concentration for 50% growth inhibition (GI50) in the data set with SF-268 was found to be 17 µM; with HT-29, 37 µM; in the data set with MCF7 it was 26 µM; with NCI-H460 it was 41 µM. The 50% growth inhibitory concentration (GI50) at 48 h in data set [1] amounted to 17 µM.

For the compound `CC(C)=CCC1(CC=C(C)C)C[C@@H](O)C=CC1=O` [COMOSONE A], the GI50 in the data set with SF-268 was determined as 13 µM; with HT-29, 19 µM; in the data set with MCF7, 14 µM; with NCI-H460, 19 µM. This compound also gave a GI50 at 48 h in data set [1] of 17 µM.

Take `CC(C)=CCc1cc(O)cc(/C=C\C(C)(C)O)c1O` [COMOSUSOL A]: the GI50 amounted to 55 µM in the data set on SF-268, 53 µM in the data set on HT-29, 52 µM in the data set with MCF7 and 55 µM in the data set on NCI-H460. The compound also came in with a GI50 at 48 h in data set [1] of 57 µM.

For the compound `C=CC(C)(C)c1cc(O)c(/C=C\C(C)(C)O)cc1O` [COMOSUSOL B], the concentration for 50% growth inhibition (GI50) with SF-268 is 5 µM; in the data set with HT-29, 6 µM; with MCF7, 6 µM; with NCI-H460, 6 µM. In data set [1], this compound registered a concentration for 50% growth inhibition (GI50) at 48 h of 6 µM.

Regarding `C=CC(C)(C)c1cc(O)c(CC=C(C)C)cc1O` [COMOSUSOL C], the GI50 in the data set on SF-268 was determined as 35 µM; in the data set with HT-29, 43 µM; in the data set on MCF7 it was 25 µM; in the data set with NCI-H460, 29 µM. Moreover, halving of growth in data set [1] (GI50 at 48 h) required 27 µM.

As to `C=CC(C)(C)c1cc(O)c(C(O)C(O)C(C)(C)O)cc1O` (stereo not given) [COMOSUSOL D], the GI50 stood at 59 µM in the data set with SF-268, 51 µM in the data set with HT-29, 46 µM in the data set with MCF7 and 54 µM in the data set with NCI-H460. The concentration for 50% growth inhibition (GI50) at 48 h in data set [1] amounted to 63 µM.

On to `OC[C@@H](O)[C@H](O)[C@H](O)[C@@H](O)CO` [GALACTITOL], for which the 50% growth inhibitory concentration (GI50) with SF-268, in the data set with HT-29, in the data set on MCF7 and in the data set with NCI-H460 was above 220 µM throughout. In data set [1], this compound had a concentration for 50% growth inhibition (GI50) at 48 h above 220 µM.
